Most compounds without a hit are left out; they make up all but 11% or so of the library.
WT yeast gro inh: growth inhibition of WT strain, primary screen, mitochondrial fusion inhibitor project, WT and mutant strains, chemical genetic; mitochondrial fusion phenotypic screen; inhibition, % at 10 µM; actives 2.1% (n = 190,000); AID 1362, 2008; in the data active = inhibition above about 58%; tested in S. cerevisiae
Diaphorase act: compounds boosting diaphorase resazurin reduction – biochemical, uHTS, resorufin fluorescence, counter-screen for diaphorase-coupled primary assays, primary screen; Diaphorase/resazurin coupled assay, 16 min; hits give high values; 1 = vehicle wells, 0 = NADH-free wells; activation factor at 20 µM; actives 0.005% (n = 190,000);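 active = diaphorase activity raised at least twofold by the compound at 20 µM; inactive = activation factor below 2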
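Assay system: Purified diaphorase enzyme from Clostridium kluyveri | Amount: Enzyme 0.07 U/mL final | Dosing: Compound 20 µM once, DMSO 1% | Timing: 16 min reaction at room temperature | Detection: Fluorescence, excitation 544 nm and emission 590 nm | Evaluation: Higher resorufin formation from activation or reduction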
Diaphorase inh: diaphorase inhibitors and chemical oxidizers, primary screen, counter-screen for diaphorase-coupled primary assays, biochemical, uHTS, resorufin fluorescence; actives 0.69% (n = 190,000); diaphorase resazurin-to-resorufin fluorescence, NADH, 16 min; bacterial (C. kluyveri) enzyme, not human; inhibition, % at 20 µM;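 active = primary screen inhibition at 20 µM above a set limit, cut at about 50% in these data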
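System: Bacterial diaphorase enzyme (C. kluyveri) | Incubation: 16-min room-temperature incubation before reading | Benchmarks: No-NADH positive control and DMSO neutral control | Measured by: Resorufin fluorescence 544/590 nm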
G6PDH CS: L. mesenteroides G6PDH inhibitors, counter-screen for G6PDH-coupled screening assays, biochemical, Leuconostoc mesenteroides enzyme | Purified L. mesenteroides G6PDH, diaphorase/resazurin coupled fluorescence, 45 min | actives 0.12% (n = 200,000) | AID 1020, 2008 | inhibition, % at 5 µM
Lmaj promast: Leishmania major promastigote growth inhibition, primary screen. Leishmania major promastigotes, resazurin fluorescence viability. inhibition, % at 10 µM. actives 9% (n = 200,000);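 note: promastigotes grown with compound for 44 hours at 28 °C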
L major 1uM: Leishmania major promastigote growth inhibition, confirmation, 1 µM repeat of primary hits. inhibition, % at 1 µM. actives 13% (n = 1,100). AID 1258, 2008. L. major promastigote growth, resazurin fluorescence, 48 h. shares compounds with Lmaj promast;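 active = inhibition above about 50% in both repeat tests, limit read from the data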
Large screens that a line does not name were inactive (follow-up assays come after a bar, where shown). Cut-off read from the data, not from the text of the source, unless noted: active = inhibition above about 50%; inactive = the rest.

Cc1ccc2cccc(Oc3ncnc4sc(C)c(C)c34)c2n1	Lmaj promast 89.5 | L major 1uM inactive
Cc1nc(Oc2ccccc2)c2ccccc2n1	Lmaj promast 57 | L major 1uM inactive
O=C(Nc1ccccc1-c1nc2ccccc2s1)c1cccnc1	Lmaj promast 95 | L major 1uM inactive
CCc1nnc(NS(=O)(=O)c2ccc(N3C(=O)c4ccccc4C3=O)cc2)s1	none
c1ccc(-c2nc3nonc3nc2-c2ccccc2)cc1	Lmaj promast 84.0 | L major 1uM inactive
O=S(=O)(Nc1ccc(O)c(Sc2nc3ccccc3s2)c1)c1ccc(F)cc1	none
O=C(NC1CCCCC1)Nn1c(-c2ccccc2)nc2ccccc2c1=O	none
COC(=O)c1ccc(NC(=O)c2cc(-c3ccccn3)nc3ccccc23)cc1	none
COc1ccc(S(=O)(=O)Nc2ccc(C)cc2)cc1N(C)S(=O)(=O)c1ccc(Cl)cc1	Lmaj promast 99.2 | L major 1uM inactive
COCC(C)n1c(SCc2cc(=O)n3cc(C)ccc3n2)nc2ccccc2c1=O (centres undefined)	none
Cn1cnnc1SCC(=O)Nc1ccc(Cl)c(S(=O)(=O)N2CCOCC2)c1	none
CS(=O)(=O)N(CC(=O)N1CCC(C(N)=O)CC1)c1cc(C(F)(F)F)ccc1Cl	none
COc1cc2[nH]c(=S)nc(NCC3CCCO3)c2cc1OC (centres undefined)	none
CCOC(=O)C/C(C)=N/NC(=O)C1CC1(c1ccccc1)c1ccccc1 (centres undefined)	none
CC(C)(C)NC(=O)COC(=O)c1ccc(Cl)cc1O	none
CCOC(=O)C(C(=O)Nc1ccccc1C)C1CCCCC1 (centres undefined)	none
Cc1ccc(NC(=S)NC(NC(=O)c2ccco2)C(Cl)(Cl)Cl)cc1 (centres undefined)	Lmaj promast 83 | L major 1uM inactive
Cc1ccc(C(C)C)c(OCCNS(C)(=O)=O)c1	none
O=C1CCCc2c1cc(-c1ccccc1)n2-c1ccc(O)cc1	Lmaj promast 53 | L major 1uM inactive
CCSC1=NCCN1C(=O)C(C)(C)Oc1ccc(Cl)cc1	Lmaj promast 65 | L major 1uM inactive
CCOC(=O)c1c(C)[nH]c(N=Nc2ccccc2C)c1C	WT yeast gro inh 77.1, Lmaj promast 72.0 | L major 1uM inactive
CC(C)C(NS(=O)(=O)c1cccc2nsnc12)C(=O)Nc1nc2ccc(Cl)cc2s1 (centres undefined)	WT yeast gro inh 62, Lmaj promast 90 | L major 1uM inactive
O=[N+]([O-])c1ccc(-c2nc(-c3cccs3)c(-c3cccs3)[nH]2)cc1	WT yeast gro inh 81.5, Lmaj promast 92.0 | L major 1uM 55.2
Oc1ccccc1CNc1nc2ccccc2n1CCN1CCCCC1	none
Cc1c(C(=O)NCC2CCCO2)oc2ccc(S(=O)(=O)N3CCCC3)cc12 (centres undefined)	none
CCn1c2ccccc2c2nn(C)c(=N)nc21	Lmaj promast 95.7 | L major 1uM inactive
Nc1ccccc1Nc1ccccc1	Lmaj promast 99 | L major 1uM inactive
CCOc1c(Cl)cc(CNCC(O)c2ccccc2)cc1OC (centres undefined)	none
CN1C(=O)C(c2nnc(Nc3cccc4ccccc34)s2)C2CC1(C)Oc1ccccc12 (centres undefined)	Lmaj promast 72 | L major 1uM inactive
CCC(CC)C(=O)c1c[nH]c(C(=O)N2CCN(c3ccccc3)CC2)c1	none
O=C(O)c1cc2c(s1)-c1ccccc1CC2	Lmaj promast 53 | L major 1uM inactive
COc1ccc(N(C(=O)c2ccco2)C(C(=O)NC2CCCCC2)c2cccs2)cc1OC (centres undefined)	none
O=C(c1ccccc1)c1c2c(cc3sc4ccccc4[n+]13)-c1cccc3cccc-2c13	Lmaj promast 100.4 | L major 1uM 100.0
COc1ccc(N2CCN(C(CNC(=O)c3ccc4c(c3)OCO4)c3ccco3)CC2)cc1 (centres undefined)	none
CCc1ccc(N2CC(O)(c3cccs3)[N+]3=C2SCCC3)cc1 (centres undefined)	Lmaj promast 72 | L major 1uM inactive
O=S(=O)(NC1CCCCC1)c1ccc(Cl)s1	none
CC(=O)Nc1ccc(S(=O)(=O)NCCSCc2ccccc2Cl)cc1	Lmaj promast 68.4 | L major 1uM inactive
CCN(CC)CCOc1cc2c(nn1)Oc1ccccc1N2C	Lmaj promast 100.5 | L major 1uM inactive
CCOc1cccc(C(=O)Nc2ccccc2N2CCN(C(=O)C(C)C)CC2)c1	none
O=C(c1cc2ccccc2o1)N1CCN(S(=O)(=O)c2cccs2)CC1	Lmaj promast 72.1 | L major 1uM inactive
Cc1ccc(NC(=O)Nc2sc(=S)n(C)c2C)cc1	Lmaj promast 58.6 | L major 1uM inactive
Cc1cc2c(=O)n(CC(=O)NCC(=O)N3CCN(Cc4ccccc4)CC3)cnc2s1	none
Cc1nc2c(-c3ccc(Cl)cc3)c(C)[nH]n2c(=O)c1Cc1ccccc1	Lmaj promast 99 | L major 1uM inactive
CN1CCN(Cc2cn[nH]c2-c2ccc(F)cc2F)[C@@H](c2ccccc2)C1	none
CC(Cc1cccs1)NC(=O)Nc1ccc(Cl)cc1 (centres undefined)	none (no result: WT yeast gro inh)
CC(C)CCC(C)N=Cc1c(O)n(Cc2ccccc2)c(=O)c2ccccc12 (centres undefined)	Lmaj promast 61.7 | L major 1uM inactive
CC1=Nc2ccccc2/C1=C/c1sc(=N)n(-c2nccs2)c1O	Lmaj promast 100 | L major 1uM inactive
Cc1ccc(NS(=O)(=O)c2ccc(OCC(=O)NCc3cccnc3)cc2)cc1	none
COc1ccccc1CNc1nc2ccccc2n1CCN1CCCCC1	Lmaj promast 60.9 | L major 1uM inactive
CCCN(CCC)c1nc2ccccc2n2c(C)nnc12	Lmaj promast 82 | L major 1uM inactive
CCOC(=O)Cc1cc(-c2ccc(F)cc2)nc2ccc3ccccc3c12	Lmaj promast 67.6 | L major 1uM inactive
CCC(/C=C1\Sc2ccc(OC)cc2N1CCO)=C\c1sc2ccc(OC)cc2[n+]1CCO	WT yeast gro inh 84, Lmaj promast 100 | L major 1uM 100
CNCCC(Oc1ccc(C(F)(F)F)cc1)c1ccccc1 (centres undefined)	Lmaj promast 90 | L major 1uM inactive
O=C(COC(=O)C1CC2C=CC1C2)Nc1cccc(S(=O)(=O)N2CCCCCC2)c1 (centres undefined)	none
O=C(Nc1ccc2c(c1)CCC2)c1ccccc1	none
CC(C)Oc1ccc(C(=O)NCc2cccs2)cc1	none
COc1cc(NC(=O)c2cc(C)nc3ccccc23)cc(OC)c1	none
Cc1cc(C)n2nc3nc4c(cc3c2n1)CCCC4	Lmaj promast 72.4 | L major 1uM inactive
Cc1cc2ccccc2n2c(SCC(=O)Nc3ccc(S(=O)(=O)N4CCCCC4)cc3)nnc12	none
c1ccc(-n2nnnc2-c2cnc(-c3ccncc3)nc2-c2cccs2)cc1	none
